Calls of active or inactive are those of the source.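 The calls were made as follows, unless noted: active = fluorescence slope higher than the sample average by over 3 SD (cut at about -0.22 in these data, passing the limit was not always enough); inactive = the rest.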

Assay [1] can be described thus: inhibitors of TNFa-induced NFkB p65 translocation, primary screen, imaging, HUVEC, MLSMR starter and 10KST1 sets (AID 438;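 active = inhibition above 20% together with a positive visual image hit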;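 also: compound added about 3h40 before a 20 min TNFalpha stimulation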;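 as to inhibition: signal is the nuclear over cytoplasmic p65 intensity ratio per well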). Particulars: HUVEC TNFa-induced p65 nuclear translocation; cell count: measured here: nuclei count (cytotoxicity indicator), at 2.08 µM; inhibition: at 2 µM, stronger effect = higher value, 0% TNFa-plus-vehicle, 100% no-TNFa wells.
Assay [2] in a line: inhibitors of mutant huntingtin aggregation, primary screen, imaging, exon1htt(103Q)mCFP cells, high-content imaging (AID 483;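 active = visual image review flags a hit and inhibition of aggregation exceeds 20%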;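 also: compound exposure lasted 3 days before fixation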;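 as to nuclei count: percent of the per-plate median nuclei count of sample wells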). Particulars: exon1htt(103Q)mCFP cell line, aggregate imaging, at 2 µM; inhibition of aggregation: stronger effect = higher value; nuclei count: measured here: cell count, toxicity.
A short description of assay [3]: inhibitors of E-selectin induction by TNFa, primary screen, imaging, HUVEC, immunofluorescence, MLSMR starter and 10KST1 sets (AID 487;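 active = visually confirmed hit in the image check and inhibition above 20%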;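 as to inhibition: signal is fraction of cell area covered by stained E-selectin grains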;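 as to nuclei count: 100% = median nuclei count of all wells on the same plate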). The following applies: HUVEC TNFalpha-induced E-selectin immunofluorescence imaging, at 2 µM; inhibition: stronger effect = higher value; nuclei count: measured here: cell number, toxicity.
Assay [4] concerns the target Voltage-gated potassium channel subunit beta-2 (Rattus norvegicus) (UniProt P62483). Description: KvBeta enzyme negative modulators, primary screen, biochemical, NADPH fluorescence (AID 622).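 Also: slope of raw intensity against log time taken from 70 to 1610 s.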 Particulars: recombinant KvBeta, 4-cyanobenzaldehyde reduction, at 10 µM, stronger effect = higher value.
The target is the same in assay [5]. The assay can be described thus: KvBeta positive modulators, primary screen, biochemical, NADPH fluorescence (AID 623;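 active = NADPH fluorescence slope more negative than the mean of all samples by about 3 SD, 99.7% confidence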;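 also: fluorescence intensity change per second fitted from 20 to 320 s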). Particulars: Recombinant KvBeta, NADPH fluorescence decrease slope, 10 min; at 10 µM; stronger effect = lower value.
The target of assay [6] is Muscarinic acetylcholine receptor M4 (Homo sapiens) (UniProt P08173). The assay can be described thus: compounds altering M4/GIRK thallium flux, either direction, primary screen, M4 allosteric agonist project, cell-based, HEK293 M4/GIRK, BTC-AM (AID 625;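 active = fluorescence slope after compound addition differing from the mean of all tested samples at 99.7% confidence, mostly higher but some lower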;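 also: thallium influx through GIRK channels coupled to M4 in HEK293 cells with BTC-AM dye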). The following applies: at 10 µM, actives lie on both sides. Put shortly: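 assay system = HEK293 cells with M4 receptor and GIRK channels | medium = pH 7.3 thallium assay buffer | doses = 10 µM final, single point | timing = cells overnight at 37 °C, BTC-AM loading 1 h, reads 2 min total | signal = BTC-AM fluorescence, 1 Hz kinetic reads | read-out = post-addition slope, 15–24 s, of baseline-normalized fluorescence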
Sequence of Muscarinic acetylcholine receptor M4 (Homo sapiens) (P08173 whole entry, looked up): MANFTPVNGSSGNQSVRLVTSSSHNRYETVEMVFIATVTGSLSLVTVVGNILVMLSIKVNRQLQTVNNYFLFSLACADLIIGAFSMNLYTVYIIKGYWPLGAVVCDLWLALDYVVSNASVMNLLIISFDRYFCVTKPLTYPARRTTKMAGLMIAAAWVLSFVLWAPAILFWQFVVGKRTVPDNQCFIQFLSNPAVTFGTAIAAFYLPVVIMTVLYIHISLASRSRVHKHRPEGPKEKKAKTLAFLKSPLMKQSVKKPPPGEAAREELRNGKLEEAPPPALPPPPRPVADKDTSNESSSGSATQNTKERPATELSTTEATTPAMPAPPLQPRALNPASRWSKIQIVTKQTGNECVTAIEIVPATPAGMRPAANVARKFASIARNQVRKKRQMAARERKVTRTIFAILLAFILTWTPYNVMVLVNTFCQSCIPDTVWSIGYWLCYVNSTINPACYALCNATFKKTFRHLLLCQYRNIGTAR

The nature of assay [7]: inhibitors of Sendai virus-induced IRF3 signaling, primary screen, TLR/RLR signaling modifier project, cell-based, Sendai virus stimulus, luciferase, 10K MLSCN set (AID 602276;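 active = inhibition at or above 50% at 10 µM; inactive = inhibition below 50%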;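 also: firefly luciferase from ISG56 promoter only with Renilla not read in this screen; 0% = Sendai virus plus DMSO and 100% = medium plus DMSO without virus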). Particulars: HEK293 RL24 IRF3 luciferase reporter, at 10 µM, stronger effect = higher value. In general terms: Reporter assays use an easily measured gene product as a stand-in for the process of interest.
The nature of assay [8]: inhibitors of poly I:C-induced TLR3 signaling, primary screen, cell-based, poly I:C stimulus, luciferase, 10K MLSCN set (AID 602277;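 active = inhibition of the reporter signal at or above 50%; inactive = inhibition below 50%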). Particulars: HEK293-TLR3 RL24 IRF3 luciferase reporter, at 10 µM, stronger effect = higher value.

Sequence of Voltage-gated potassium channel subunit beta-2 (Rattus norvegicus) (P62483 whole entry, looked up): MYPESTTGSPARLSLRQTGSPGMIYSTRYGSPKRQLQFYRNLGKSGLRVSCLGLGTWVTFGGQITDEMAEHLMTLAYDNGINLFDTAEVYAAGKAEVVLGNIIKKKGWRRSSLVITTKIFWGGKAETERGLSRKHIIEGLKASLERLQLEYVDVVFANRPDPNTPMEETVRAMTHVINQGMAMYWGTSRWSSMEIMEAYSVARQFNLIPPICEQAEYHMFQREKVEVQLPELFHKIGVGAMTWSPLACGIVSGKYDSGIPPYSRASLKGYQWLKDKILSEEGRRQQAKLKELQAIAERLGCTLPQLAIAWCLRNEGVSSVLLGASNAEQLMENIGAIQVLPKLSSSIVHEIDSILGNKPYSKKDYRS

Turning to `Cc1nc2nc(SCC(=O)NCc3ccco3)nn2c(C)c1Cc1ccccc1`, the cell count in assay [1] amounted to 457. Besides, the inhibition in assay [1] is 1.4% (inactive); in assay [3] it was -10.5% (inactive); in assay [7], -7.73% (inactive); in assay [8] it was 0.532% (inactive). Moreover, the inhibition of aggregation in assay [2] was -6.7% (inactive). The nuclei count in assay [2] was found to be 112%; in assay [3], 126%. Besides, the figures for the fluorescence slope in assay [4] and in assay [6] were -0.353 (inactive) and 0.0066 (inactive), respectively. The NADPH fluorescence slope in assay [5] is -2.9e-05 (inactive).

For the compound `COc1ccc(-c2n[nH]c(C)c2-c2ccc(Cl)cc2)c(O)c1OC`, the cell count in assay [1] is 403. Further, the inhibition in assay [1] was -9.6% (inactive); in assay [3], -45.3% (inactive); in assay [7], 20.1% (inactive); in assay [8], 24.5% (inactive). Further, in assay [2], the inhibition of aggregation is -24.2% (inactive). Also, the nuclei count is 104% in assay [2] and 133% in assay [3]. For the same compound, the fluorescence slope in assay [4] was -0.529 (inactive); in assay [6], 0.00338 (inactive). Further, the NADPH fluorescence slope in assay [5] is -0.00026 (inactive).

Regarding `Cc1[nH]n2c(=O)cc(Cc3ccccc3)nc2c1C#N`, the cell count in assay [1] came out at 786. The inhibition is -6.7% (inactive) in assay [1], -15.8% (inactive) in assay [3], 15.1% (inactive) in assay [7] and 22% (inactive) in assay [8]. In addition, the inhibition of aggregation in assay [2] was 8.8% (inactive). In addition, the nuclei count amounted to 106% in assay [2] and 100% in assay [3]. The fluorescence slope in assay [4] was -0.538 (inactive); in assay [6], 0.00532 (inactive). Also, the NADPH fluorescence slope in assay [5] was -3.6e-05 (inactive).

With `CCN(CCNC(=O)C1CCN(S(=O)(=O)CC)CC1)c1ccccc1`, the cell count in assay [1] turned out to be 446. For the same compound, the inhibition in assay [1] is -14.7% (inactive); in assay [3] it was -93.7% (inactive); in assay [7], 15.8% (inactive); in assay [8] it was 11.8% (inactive). For the same compound, in assay [2], the inhibition of aggregation was 5.7% (inactive). The results for the nuclei count in assay [2] and in assay [3] were 86.2% and 106%, respectively. Also, the fluorescence slope in assay [4] is -0.254 (inactive); in assay [6] it was 0.00662 (inactive). Moreover, the NADPH fluorescence slope in assay [5] was -2.8e-05 (inactive).

Consider `COc1ccc(CCNC(=O)c2cc(-c3cc(C)c(C)cc3O)n[nH]2)cc1OC`, for which, in assay [1], the cell count worked out at 434. The inhibition is 2.8% (inactive) in assay [1], -83.7% (inactive) in assay [3], 9.16% (inactive) in assay [7] and 9.05% (inactive) in assay [8]. Besides, the inhibition of aggregation in assay [2] was 8.6% (inactive). The results for the nuclei count in assay [2] and in assay [3] were 88.9% and 145%, respectively. Besides, the fluorescence slope in assay [4] was -0.444 (inactive); in assay [6] it was 0.00555 (inactive). In addition, the NADPH fluorescence slope in assay [5] was -0.000364 (inactive).

Turning to `CCCCn1nnnc1SCC(=O)Nc1cccc(C)n1`, the cell count in assay [1] came out at 554. For the same compound, the inhibition in assay [1] is -46.9% (inactive); in assay [3], -47.5% (inactive); in assay [7], -10.8% (inactive); in assay [8], -6.38% (inactive). Further, the inhibition of aggregation in assay [2] is 9% (inactive). For the same compound, the nuclei count is 112% in assay [2] and 107% in assay [3]. Further, the fluorescence slope is -0.329 (inactive) in assay [4] and 0.00669 (inactive) in assay [6]. Further, the NADPH fluorescence slope in assay [5] is -3.8e-05 (inactive).

Consider `O=C(O)CSc1ccc2ccccc2n1`, for which the cell count in assay [1] was found to be 418. In addition, the inhibition in assay [1] was 3.6% (inactive); in assay [3], 15.7% (inactive); in assay [7], 19% (inactive); in assay [8] it was 23.8% (inactive). In addition, the inhibition of aggregation in assay [2] is 1.4% (inactive). The nuclei count in assay [2] amounted to 106%; in assay [3] it was 102%. Moreover, the fluorescence slope in assay [4] was -0.525 (inactive); in assay [6], 0.00444 (inactive). Further, in assay [5], the NADPH fluorescence slope was -3.7e-05 (inactive).

For the compound `Cc1ccc(S(=O)(=O)NCCCNC(=O)N2CCOCC2)cc1`, in assay [1], the cell count was found to be 769. Besides, the inhibition in assay [1] is -4.3% (inactive); in assay [3], -103% (inactive); in assay [7], 17.8% (inactive); in assay [8], 16.7% (inactive). The inhibition of aggregation in assay [2] is 1.3% (inactive). Moreover, the nuclei count worked out at 104% in assay [2] and 129% in assay [3]. Further, the fluorescence slope in assay [4] was -0.461 (inactive); in assay [6], 0.00502 (inactive). In addition, the NADPH fluorescence slope in assay [5] is -4.9e-05 (inactive).

For the compound `CC(C)(C)n1ncc2c(=O)n(CC(=O)NCCc3ccccc3)cnc21`, in assay [1], the cell count worked out at 457. Further, the inhibition is 3.9% (inactive) in assay [1], 27.5% (inactive) in assay [3], -40.8% (inactive) in assay [7] and -58.1% (inactive) in assay [8]. For the same compound, the inhibition of aggregation in assay [2] is 7.3% (inactive). In addition, the nuclei count came out at 95.2% in assay [2] and 92.8% in assay [3]. Also, the figures for the fluorescence slope in assay [4] and in assay [6] were -0.595 (inactive) and 0.0063 (inactive), respectively. Moreover, in assay [5], the NADPH fluorescence slope is 1.3e-05 (inactive).

In general, inhibition refers to the relative decrease from the control value, in per cent.

For the origin of these results see PubChem BioAssay.
